This is an account of results in ChEMBL document CHEMBL1926653, “Synthesis and binding assays of novel 3,3-dimethylpiperidine derivatives with various lipophilicities as σ₁ receptor ligands” (Bioorg Med Chem, 2011).

The nature of experiment [1]: Displacement of [3H]DTG from sigma 2 receptor in rat liver membranes. The note with it: read-out: Ki(app). In kind it is cell membranes, Membrane. In outline:
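Sigma-2 site labelled with [3H]-DTG at 30 Ci/mmol, following Matsumoto et al. Curves used 6–9 concentrations of test drug, repeated in two or three experiments with duplicate samples. IC50 (50% inhibition of specific binding) and apparent Ki were obtained by nonlinear curve fitting.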
Background: Displacement assays read how much labelled ligand stays bound in the presence of the test substance.

Experiment [2] can be described thus: Selectivity ratio of Ki for sigma 2 receptor in rat liver membranes to Ki for sigma 1 receptor in guinea pig brain membranes. The note with it: Membrane. It counts as cell membranes.
Experiment [3] addresses Sigma non-opioid intracellular receptor 1 (Cavia porcellus, UniProt Q60492). Description: Displacement of [3H]-(+)-pentazocine from sigma1 receptor in guinea pig brain membranes without cerebellum. It counts as cell membranes, Membrane. The note with it: read-out: Ki(app).
In experiment [4] the target is T1, 3-beta-hydroxysteroid-Delta(8),Delta(7)-isomerase (Cavia porcellus, UniProt Q60490).
T1 sequence (Q60490 whole entry): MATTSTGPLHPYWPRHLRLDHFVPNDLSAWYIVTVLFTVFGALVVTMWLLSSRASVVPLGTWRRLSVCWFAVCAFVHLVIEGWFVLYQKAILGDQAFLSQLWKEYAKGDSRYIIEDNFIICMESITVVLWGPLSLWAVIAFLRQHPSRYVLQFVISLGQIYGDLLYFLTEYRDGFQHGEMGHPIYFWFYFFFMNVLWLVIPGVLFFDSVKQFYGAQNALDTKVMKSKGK
Description: Displacement of [3H]-emopamil from delta(8)-delta(7) sterol isomerase in guinea pig liver membranes. It counts as cell membranes, Membrane. The note with it: read-out: Ki(app). In outline:
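Assay followed Moebius et al. Inhibition curves used 6–9 drug concentrations over two or three experiments run in duplicate. IC50 is the concentration giving 50% loss of specific radioligand binding. Apparent Ki came from nonlinear curve fitting.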

Experiment [5] deals with Sigma non-opioid intracellular receptor 1 (Rattus norvegicus, UniProt Q9R0C9). Description: Binding affinity to sigma1 receptor in rat brain membranes. In kind it is cell membranes. In outline: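 Radioligand displacement binding. IC50 is the concentration inhibiting 50% of specific radioligand binding, from 6–9 concentrations of the test drug, run in two or three experiments with duplicate samples. Apparent Ki came from nonlinear curve fitting. Compounds were tested as hydrochloride salts, or as free bases in some cases.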
Sigma non-opioid intracellular receptor 1 (Rattus norvegicus, UniProt Q9R0C9), sequence (Q9R0C9 whole entry): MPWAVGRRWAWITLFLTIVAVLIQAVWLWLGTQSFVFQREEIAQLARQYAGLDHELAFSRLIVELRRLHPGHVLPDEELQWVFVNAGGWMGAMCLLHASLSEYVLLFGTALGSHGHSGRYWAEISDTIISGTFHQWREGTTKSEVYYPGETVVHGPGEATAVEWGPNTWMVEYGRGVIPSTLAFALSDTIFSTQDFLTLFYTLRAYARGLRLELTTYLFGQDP

The target of experiment [6] is Sigma non-opioid intracellular receptor 1 (Cavia porcellus) (UniProt Q60492). In words: Displacement of [3H]-(+)-pentazocine from sigma 1 receptor in guinea pig brain membranes at 10^-10 M. It counts as cell membranes. The note with it: Membrane.
Sigma non-opioid intracellular receptor 1 (Cavia porcellus), sequence (Q60492 whole entry): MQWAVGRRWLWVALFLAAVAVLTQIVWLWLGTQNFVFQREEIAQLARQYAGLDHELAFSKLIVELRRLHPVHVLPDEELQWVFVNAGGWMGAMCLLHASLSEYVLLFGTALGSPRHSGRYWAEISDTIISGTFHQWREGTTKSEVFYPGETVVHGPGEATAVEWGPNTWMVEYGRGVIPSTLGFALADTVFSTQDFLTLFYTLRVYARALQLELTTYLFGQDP

Sigma non-opioid intracellular receptor 1 (Cavia porcellus, UniProt Q60492), sequence (Q60492 whole entry): as above

On to `CC1(C)CCCN(CCCC2CCCc3[nH]ccc32)C1` (racemic), for which the Ki in experiment [1] turned out to be 119 nM; in experiment [3], 27.1 nM. Moreover, the Ratio Ki in experiment [2] is 4.4.

As to `CC1(C)CCCN(CCCc2cccc3sccc23)C1`, the Ki in experiment [4] came to 0.9 nM; in experiment [1], 63.6 nM; in experiment [3], 52 nM. The Ratio Ki in experiment [2] was 1.2.

For the molecule `CC1(C)CCCN(CCCCN2CCCC(C)(C)C2)C1`, the Ki in experiment [4] turned out to be 213 nM; in experiment [1], 414 nM; in experiment [3] it was 14.1 nM. Also, the Ratio Ki in experiment [2] is 29.

Take `CC1(C)CCCN(CCCCC2CCCCC2)C1`: the Ki in experiment [4] was determined as 3.8 nM; in experiment [1], 19.6 nM; in experiment [3] it was 1.02 nM. The Ratio Ki in experiment [2] came out at 19.

As for `CC1(C)CCCN(CCCCC2CCc3ccccc32)C1` (stereo unspecified), the Ki in experiment [4] came to 1.54 nM; in experiment [1] it was 242 nM; in experiment [3] it was 1.75 nM. For the same molecule, the Ratio Ki in experiment [2] is 138.

Turning to `CC1(C)CCCN(CCCc2cccc3occc23)C1`, the Ki came to 1.1 nM in experiment [4], 42.3 nM in experiment [1] and 63.5 nM in experiment [3]. Further, the Ratio Ki in experiment [2] is 0.7.

For `CC1(C)CCCN(CCCC2CCCc3sccc32)C1` (racemic) [listing 1 of 3 here], the Ki in experiment [5] was > 3960 nM.

For `CC1(C)CCCN(CCCc2c[nH]c3ccccc23)C1`, the Ki worked out at 110 nM in experiment [1] and 41.6 nM in experiment [3]. Also, the Ratio Ki in experiment [2] came to 2.6.

As to `Cc1ccccc1NC(=N)Nc1ccccc1C` [DITOLYLGUANIDINE], the Ki in experiment [1] amounted to 34.3 nM.

As to `CC1(C)CCCN(Cc2cc3ccccc3o2)C1`, the Ki in experiment [1] was 1810 nM; in experiment [3], 3690 nM. In addition, the Ratio Ki in experiment [2] worked out at 0.4.

`CC1(C)CCCN(CCNc2nc3ccccc3s2)C1`: the Ki in experiment [4] was found to be 115 nM; in experiment [1] it was 742 nM; in experiment [3], 566 nM. Besides, the Ratio Ki in experiment [2] is 1.3.

Regarding `CC1(C)CCCN(CCCCC2CCCCc3ccccc32)C1` (racemic), the Ki was 7.3 nM in experiment [4], 65.9 nM in experiment [1] and 0.14 nM in experiment [3]. The Ratio Ki in experiment [2] is 471.

For `CC1(C)CCCN(CCCC2CCCc3sccc32)C1` (racemic) [listing 2 of 3 here], the Ki in experiment [4] was 3.07 nM; in experiment [1], 38 nM; in experiment [3], 0.21 nM.

As to `CC1(C)CCCN(CCCC2CCCc3sccc32)C1` (racemic) [listing 3 of 3 here], the Ratio Ki in experiment [2] came out at 180.

For `CC1(C)CCCN(CCCCCC2CCCc3sccc32)C1` (racemic), the Ki in experiment [4] turned out to be 2.11 nM; in experiment [1] it was 28.1 nM. Moreover, the inhibition (as a rule, the relative decrease from the control value, in per cent) in experiment [6] worked out at 78%.

In the case of `CC1(C)CCCN(CCCn2ccc3ccccc32)C1`, the Ki came to 194 nM in experiment [1] and 50.9 nM in experiment [3]. In addition, in experiment [2], the Ratio Ki is 3.8.

Turning to `CC1(C)CCCN(CCCn2nnc3ccccc32)C1`, the Ki came out at 1990 nM in experiment [1] and 339 nM in experiment [3]. Moreover, the Ratio Ki in experiment [2] came to 5.6.

`CC1(C)CCCN(CCNc2nccs2)C1`: the Ki in experiment [4] worked out at 1400 nM; in experiment [1], 3330 nM; in experiment [3], 459 nM. Moreover, the Ratio Ki in experiment [2] amounted to 7.2.

As to `CC1(C)CCCN(CCNc2nc3c(s2)C(=O)CCC3)C1`, the Ki in experiment [4], in experiment [1] and in experiment [3] was > 10000 nM each time.

Take `CC1(C)CCCN(CCCC2CCCCc3ccccc32)C1` (racemic): the Ki was determined as 0.2 nM in experiment [4], 37.5 nM in experiment [1] and 0.38 nM in experiment [3]. Besides, the Ratio Ki in experiment [2] amounted to 101.

Regarding `CC(C(O)c1ccc(O)cc1)N1CCC(Cc2ccccc2)CC1` (racemic) [IFENPRODIL], in experiment [4], the Ki amounted to 15 nM.

For `COc1cccc2c1CCCC2CCCCN1CCCC(C)(C)C1` (stereo unspecified), the Ki amounted to 0.67 nM in experiment [4], 247 nM in experiment [1] and 2.12 nM in experiment [3]. The Ratio Ki in experiment [2] was 117.

With `CC1(C)CCCN(CC(=O)Nc2nc3c(s2)C(=O)CCC3)C1`, the Ki in experiment [4], in experiment [1] and in experiment [3] was > 10000 nM each time.
